# Test results from ChEMBL document CHEMBL3525963, “Tissue distribution and elimination of [14C]apixaban in rats” (Drug Metab Dispos, 2011).
# Assays:
# Format in all cases: ADME, organism-based
# Conditions in all cases: in vivo
# Pancreas [1] = test: Biodistribution in pregnant Sprague-Dawley rat pancreas at 5 mg/kg, po administered as single dose measured after 48 hrs; design: dose 5 mg/kg, dosed compound name [14C]-apixaban, route oral
# Summary of the method: (§1)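 Pregnant SD rats (270-319 g) were fasted overnight and given one oral gavage of 5 mg/kg (100 μCi/kg) in 0.5% Tween 80 in Labrafil. One rat was euthanized per time point (0.5, 1, 4, 8, 24, 48 h) and the carcass frozen. 40 µm sagittal sections were phosphor-imaged against [14C]glucose standards and results reported as µg eq/g; LLOQ 0.037 µg eq/g.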
# Heart [2] = test: Biodistribution in pregnant Sprague-Dawley rat heart at 5 mg/kg, po administered as single dose measured after 4 hrs; design: dose 5 mg/kg, dosed compound name [14C]-apixaban, route oral
# Muscle tissue = test: Biodistribution in female Sprague-Dawley rat muscle at 5 mg/kg, po administered as single dose measured after 4 hrs; design: dose 5 mg/kg, dosed compound name [14C]-apixaban, route oral
# Summary of the method: (§2)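 [¹⁴C]Apixaban given by oral gavage at 5 mg/kg (100 μCi/kg) in 0.5% Tween 80 in Labrafil (1.0 mg/mL dosing solution) to rats fasted overnight through 4 h post-dose. One rat per time point; carcass frozen in hexane/dry ice. Quantitative whole-body autoradiography used 40 µm sagittal sections and a phosphor imaging plate calibrated with [¹⁴C]glucose standards (0.001–6.5 μCi/g). Read-out in µg eq apixaban/g; LLOQ 0.037 μg eq/g.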
# Thymus [3] = test: Biodistribution in female Sprague-Dawley rat thymus at 5 mg/kg, po administered as single dose measured after 8 hrs; design: dose 5 mg/kg, dosed compound name [14C]-apixaban, route oral
# Summary of the method: (§3)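 Quantitative whole-body autoradiography was run after a single 5 mg/kg (100 μCi/kg) oral gavage to fasted female or pregnant SD rats, one rat per time point. Carcasses were frozen in hexane/dry ice, and 40 µm sagittal sections were dried at −20°C for at least 48 h. Sections were exposed to a phosphor plate alongside [14C]glucose standards (0.001–6.5 µCi/g). Results are µg eq/g, with LLOQ 0.037 µg eq/g.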
# Heart [4] = test: Biodistribution in pregnant Sprague-Dawley rat heart at 5 mg/kg, po administered as single dose measured after 24 hrs; design: dose 5 mg/kg, dosed compound name [14C]-apixaban, route oral
# Summary of the method: (§4)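 Fasted pregnant SD rats (n=6, 270-319 g) each received one oral gavage dose of [14C]apixaban, 5 mg/kg (100 μCi/kg), in 0.5% Tween 80/Labrafil. One rat was killed at each of 0.5, 1, 4, 8, 24 and 48 h. Carcasses were frozen in hexane/dry ice, cut into 40 µm sagittal sections, exposed to phosphor plates and quantified against [14C]glucose standards as µg eq/g. LLOQ was 0.037 µg eq/g.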
# Pancreas [5] = test: Biodistribution in female Sprague-Dawley rat pancreas at 5 mg/kg, po administered as single dose measured after 4 hrs; design: dose 5 mg/kg, dosed compound name [14C]-apixaban, route oral; summary of the method: as §2
# Heart [6] = test: Biodistribution in male Sprague-Dawley rat heart at 5 mg/kg, po administered as single dose measured after 8 hrs; design: dose 5 mg/kg, dosed compound name [14C]-apixaban, route oral
# Summary of the method: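 [14C]apixaban (1.0 mg/mL, 20 μCi/mL) in 0.5% Tween 80 in Labrafil, given by oral gavage at 100 μCi/kg to male rats (225-252 g) fasted overnight through 4 h post-dose. One rat per time point. Carcasses frozen in hexane/dry ice and cut into 40 µm sagittal sections. QWBA read on phosphor plates against [14C]glucose standards, reported as µg eq/g. LLOQ 0.037 µg eq/g.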
# Rattus norvegicus [7] = test: Biodistribution in pregnant Sprague-Dawley rat bone marrow at 5 mg/kg, po administered as single dose measured after 0.5 hrs; design: dose 5 mg/kg, dosed compound name [14C]-apixaban, route oral
# Rattus norvegicus [8] = test: Biodistribution in pregnant Sprague-Dawley rat amnion at 5 mg/kg, po administered as single dose measured after 48 hrs; design: dose 5 mg/kg, dosed compound name [14C]-apixaban, route oral; summary of the method: as §4
# Rattus norvegicus [9] = test: Biodistribution in fetal brain of pregnant Sprague-Dawley rat at 5 mg/kg, po administered as single dose measured after 24 hrs; design: dose 5 mg/kg, dosed compound name [14C]-apixaban, route oral; summary of the method: as §3
# Rattus norvegicus [10] = test: Biodistribution in pregnant Sprague-Dawley rat placenta at 5 mg/kg, po administered as single dose measured after 8 hrs; design: dose 5 mg/kg, dosed compound name [14C]-apixaban, route oral
# Rattus norvegicus [11] = test: Biodistribution in pregnant Sprague-Dawley rat placenta at 5 mg/kg, po administered as single dose measured after 0.5 hrs; design: dose 5 mg/kg, dosed compound name [14C]-apixaban, route oral
# Plasma = test: AUC (0 to infinity) in lactating Sprague-Dawley rat plasma at 5 mg/kg, po administered as single dose; design: time infinity, dose 5 mg/kg, dosed compound name [14C]-apixaban, route oral
# Summary of the method: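 Fasted lactating SD rats received 5 mg/kg [14C]apixaban orally (formulation 5.0 mg/mL, 20 μCi/mL). Oxytocin was injected subcutaneously 15 min before collection, and 1 mL milk was taken under anesthesia by milking machine. Sampling was predose and at 0.5–24 h, 3 rats per time point. Plasma was obtained at 1300g for 10 min. Duplicate 50–100 µL aliquots were counted by LSC for 10 min. AUC was calculated in WinNonlin.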
# Rattus norvegicus [12] = test: Biodistribution in female Sprague-Dawley rat bone marrow at 5 mg/kg, po administered as single dose measured after 8 hrs; design: dose 5 mg/kg, dosed compound name [14C]-apixaban, route oral
# Summary of the method: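 [14C]apixaban (20 μCi/mL in dosing solution) in 0.5% Tween 80 in Labrafil given by oral gavage to fasted female rats, 206-213 g, at 100 μCi/kg. One rat per time point was euthanized and snap-frozen. Sagittal 40 µm whole-body sections were read by QWBA phosphor imaging against [14C]glucose standards. Results are in µg eq apixaban/g, with LLOQ 0.037 μg eq/g.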
# Lung = test: Biodistribution in female Sprague-Dawley rat lung at 5 mg/kg, po administered as single dose measured after 24 hrs; design: dose 5 mg/kg, dosed compound name [14C]-apixaban, route oral; summary of the method: as §3
# Thymus [13] = test: Biodistribution in female Sprague-Dawley rat thymus at 5 mg/kg, po administered as single dose measured after 1 hr; design: dose 5 mg/kg, dosed compound name [14C]-apixaban, route oral; summary of the method: as §2
# Rattus norvegicus [14] = test: Biodistribution in fetal brain of pregnant Sprague-Dawley rat at 5 mg/kg, po administered as single dose measured after 1 hr; design: dose 5 mg/kg, dosed compound name [14C]-apixaban, route oral
# Summary of the method: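 Pregnant SD rats received a single oral gavage of [14C]apixaban at 5 mg/kg (100 μCi/kg; 1.0 mg/mL, 20 μCi/mL in 0.5% Tween 80/Labrafil) after fasting, one dam per time point. Frozen carcasses were cut into 40 µm sagittal sections and read by phosphor-imaging QWBA against [14C]glucose standards. Fetal tissue radioactivity is reported as µg eq/g, with LLOQ 0.037 µg eq/g.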
# Pancreas [15] = test: Biodistribution in female Sprague-Dawley rat pancreas at 5 mg/kg, po administered as single dose measured after 24 hrs; design: dose 5 mg/kg, dosed compound name [14C]-apixaban, route oral; summary of the method: as §3
# Pancreas [16] = test: Biodistribution in pregnant Sprague-Dawley rat pancreas at 5 mg/kg, po administered as single dose measured after 4 hrs; design: dose 5 mg/kg, dosed compound name [14C]-apixaban, route oral
# Spleen = test: Biodistribution in pregnant Sprague-Dawley rat spleen at 5 mg/kg, po administered as single dose measured after 8 hrs; design: dose 5 mg/kg, dosed compound name [14C]-apixaban, route oral
# Liver = test: Biodistribution in pregnant Sprague-Dawley rat liver at 5 mg/kg, po administered as single dose measured after 48 hrs; design: dose 5 mg/kg, dosed compound name [14C]-apixaban, route oral; summary of the method: as §4
# Rattus norvegicus [17] = test: Biodistribution in pregnant Sprague-Dawley rat pituitary gland at 5 mg/kg, po administered as single dose measured after 48 hrs; design: dose 5 mg/kg, dosed compound name [14C]-apixaban, route oral; summary of the method: as §1
# Harderian gland = test: Biodistribution in pregnant Sprague-Dawley rat harderian gland at 5 mg/kg, po administered as single dose measured after 8 hrs; design: dose 5 mg/kg, dosed compound name [14C]-apixaban, route oral
# Heart [18] = test: Biodistribution in female Sprague-Dawley rat heart at 5 mg/kg, po administered as single dose measured after 24 hrs; design: dose 5 mg/kg, dosed compound name [14C]-apixaban, route oral; summary of the method: as §3
# Blood = test: Biodistribution in female Sprague-Dawley rat blood at 5 mg/kg, po administered as single dose measured after 0.5 hrs; design: dose 5 mg/kg, dosed compound name [14C]-apixaban, route oral; summary of the method: as §2
# [19] = Drug level in lactating Sprague-Dawley rat milk at 5 mg/kg, po administered as single dose after 2 hrs; design: dose 5 mg/kg, dosed compound name [14C]-apixaban, route oral
structure (smiles),measurement,setting,value
COc1ccc(-n2nc(C(N)=O)c3c2C(=O)N(c2ccc(N4CCCC[14C]4=O)cc2)CC3)cc1,Radiolabel recovery,Pancreas [1],Not detected assumed BLQ
same,Radiolabel recovery,Heart [2],0.83 ugequiv/g
same,Radiolabel recovery,Muscle tissue,0.29 ugequiv/g
same,Radiolabel recovery,Thymus [3],0.09 ugequiv/g
same,Radiolabel recovery,Heart [4],Not detected assumed BLQ
same,Radiolabel recovery,Pancreas [5],0.55 ugequiv/g
same,Radiolabel recovery,Heart [6],0.08 ugequiv/g
same,Radiolabel recovery,Rattus norvegicus [7],0.5 ugequiv/g
same,Radiolabel recovery,Rattus norvegicus [8],Not sampled as not visualised in autoradiograph
same,Radiolabel recovery,Rattus norvegicus [9],Not detected assumed BLQ
same,Radiolabel recovery,Rattus norvegicus [10],0.1 ugequiv/g
same,Radiolabel recovery,Rattus norvegicus [11],1.02 ugequiv/g
same,AUC,Plasma,3470 ngequiv.hr/g
same,Radiolabel recovery,Rattus norvegicus [12],0.15 ugequiv/g
same,Radiolabel recovery,Lung,Not sampled as not visualised in autoradiograph
same,Radiolabel recovery,Thymus [13],0.27 ugequiv/g
same,Radiolabel recovery,Rattus norvegicus [14],0.05 ugequiv/g
same,Radiolabel recovery,Pancreas [15],Not detected assumed BLQ
same,Radiolabel recovery,Pancreas [16],0.99 ugequiv/g
same,Radiolabel recovery,Spleen,0.05 ugequiv/g
same,Radiolabel recovery,Liver,Not detected assumed BLQ
same,Radiolabel recovery,Rattus norvegicus [17],Not sampled as not visualised in autoradiograph
same,Radiolabel recovery,Harderian gland,0.19 ugequiv/g
same,Radiolabel recovery,Heart [18],Not detected assumed BLQ
same,Radiolabel recovery,Blood,0.4 ugequiv/g
same,Radiolabel recovery,[19],7.59 µg/mL
